From PubChem
This is a sample that favours compounds with a hit; in the whole collection about 0.74% have one here.
RGS8-Gao reg – modulates binding of RGS8 to human Galphao; P09471; multiplexed bead flow cytometry; actives lie on both sides; response (percent of control binding), % at 10 µM; hit rate 0.34% among 220,000; AID 1423; in the data active = response below about 60% or above about 140%; inactive = in between;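 note: Galphao activated as the GDP aluminium fluoride complex binding bead-coupled RGS8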
Target sequence (P09471 whole entry, looked up): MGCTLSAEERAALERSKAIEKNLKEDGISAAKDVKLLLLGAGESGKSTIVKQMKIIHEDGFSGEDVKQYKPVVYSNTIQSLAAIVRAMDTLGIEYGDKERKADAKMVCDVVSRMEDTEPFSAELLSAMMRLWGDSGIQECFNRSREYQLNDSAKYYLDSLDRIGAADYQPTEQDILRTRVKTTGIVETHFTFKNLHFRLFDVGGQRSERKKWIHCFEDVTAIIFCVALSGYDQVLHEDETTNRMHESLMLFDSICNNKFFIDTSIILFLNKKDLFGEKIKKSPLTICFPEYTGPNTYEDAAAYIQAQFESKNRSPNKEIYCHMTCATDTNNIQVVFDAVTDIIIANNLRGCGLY
RGS4-Gao reg – human RGS4-Galphao interaction regulation | hit rate 0.33% among 220,000 | P09471 | Multiplexed bead flow cytometry, RGS4-Galphao binding; actives lie on both sides | AID 1415 | binding response (% of control), % at 10 µM; in the data active = binding response below about 49% or above about 150%; inactive = in between;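 note: fluorescent Galphao activated with aluminum fluoride binding bead-coupled RGS4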
RGS7-Gao reg – modulates binding of RGS7 to human Galphao. binding response (% of control), % at 10 µM. hit rate 0.35% among 220,000. Multiplexed bead flow cytometry; actives lie on both sides. AID 1439; in the data active = binding response below about 49% or above about 150%; inconclusive = no clear call, values can overlap the other calls; inactive = in between;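 note: fluorescent Galphao held in activated GDP-AlF4 state binding bead-coupled RGS7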
Biofilm kill mix – mixtures killing C. albicans biofilm. C. albicans biofilm persisters + clotrimazole, fluorescence viability; primary screen in compound mixtures of four per well. hit rate 0.02% among 120,000. inhibition, % at 7.6 µM;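 active = inhibition above 30.3% in the primary screen of four-compound pools, then above 30% when the compound was retested; inconclusive = passed the primary limit but could not be retested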;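 note: compounds exposed to preformed 24 h biofilms for 48 h; 0% = untreated biofilm control and 100% = clotrimazole plus chlorhexidine kill blank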
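Probe or stimulus – Clotrimazole 50 µg/mL co-treatment · System – C. albicans biofilms · Schedule – 24 h biofilm formation, then 48 h compound exposure, 37 °C · Evaluation – percent inhibition of biofilm viability · Technique – 2-h Alamar Blue fluorescence, 535/590 nm excitation/emission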
RGS16-Gao HTS – regulators of human RGS16-Galphao interaction; O15492+P09471; bead-based flow cytometry RGS16-Galphao binding, fluorescence; actives lie on both sides; binding response (% of control), % at 10 µM; hit rate 0.38% among 220,000;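 note: Galphao activated by GDP with aluminum fluoride before binding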
Target sequence (O15492 whole entry, looked up): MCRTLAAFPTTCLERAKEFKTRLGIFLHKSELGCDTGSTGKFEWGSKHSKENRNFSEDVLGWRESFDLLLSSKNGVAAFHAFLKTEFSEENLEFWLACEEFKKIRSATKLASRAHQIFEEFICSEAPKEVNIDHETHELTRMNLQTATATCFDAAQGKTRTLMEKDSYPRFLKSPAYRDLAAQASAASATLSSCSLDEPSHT
Target sequence (P09471 whole entry, looked up): as the sequence (P09471 whole entry, looked up) above
RGS-Gao – modulates binding between human RGS4 and Galphao | RGS4–Galpha-o binding response, % at 10 µM | AID 1504 | shares compounds with RGS16-Gao HTS | hit rate 99% among 1,600 | multiplexed bead flow cytometry, RGS–Galpha-o binding;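 note: fluorescently labeled Galpha-o bound to GDP with aluminium fluoride binding biotinylated RGS beads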
Biotin-avidin – interferes with biotinylated probe binding to avidin beads. streptavidin beads, fluorescein-biotin binding, flow cytometry. 1,700 tested, under 10 active. inhibition, % at 10 µM. shares compounds with RGS16-Gao HTS;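 active = inhibition above 50%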;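 note: median green fluorescence of gated singlet beads compared with DMSO control wells; 0% = DMSO wells and 100% = complete loss of bead fluorescence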
RGS8-Gao single – RGS8-Galphao interaction regulation, single point confirmation. shares compounds with RGS16-Gao HTS. bead-based flow cytometry RGS8-Galphao binding, fluorescence; actives lie on both sides. binding response (% of control), % at 10 µM. hit rate 3% among 1,700; in the data active = binding response below about 72% or above about 130%; inactive = in between;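 note: Galphao activated as GDP AlF4 complex before binding bead RGS8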
RGS7-Gao confirm – confirmation of regulators of human RGS7-Galphao interaction; shares compounds with RGS16-Gao HTS; bead-based flow cytometry RGS7-Galphao binding; actives lie on both sides; response (percent of control binding), % at 10 µM; hit rate 7.8% among 1,700; in the data active = response below about 75% or above about 130%; inactive = in between;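 note: fluorescent Galphao activated with GDP and aluminum fluoride binding bead-coupled RGS7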
RGS16-Gao single – confirmation of regulators of human RGS16-Galphao interaction. shares compounds with RGS16-Gao HTS. bead-based flow cytometry, RGS16-Galphao binding; actives lie on both sides. response (% of control binding), % at 10 µM. hit rate 4% among 1,700. AID 1838; in the data active = response below about 74% or above about 130%; inactive = in between;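 note: Galphao activated as the GDP aluminium fluoride complex binding bead-coupled RGS16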
RGS4-Gao confirm – confirmation of regulators of human RGS4-Galphao interaction; RGS4-Galphao binding, multiplexed bead flow cytometry; actives lie on both sides; binding response (% of control), % at 10 µM; hit rate 4% among 1,700; shares compounds with RGS16-Gao HTS; in the data active = binding response below about 74% or above about 130%; inactive = in between
RGS19-Gao conf – confirmation of regulators of human RGS19-Galphao interaction | shares compounds with RGS16-Gao HTS | bead-based flow cytometry RGS19-Galphao binding; actives lie on both sides | response (percent of control binding), % at 10 µM | hit rate 5% among 1,700 | AID 1841; in the data active = response below about 50% or above about 160%; inactive = in between;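 note: 100% = no compound control and 0% = blank background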
An asterisk follows results filed as active; ? = inconclusive; · = not tested or not shown; [ ] = remark or other dose. Unless noted, the rule behind the calls is not given here.

SMILES	RGS8-Gao reg	RGS4-Gao reg	RGS7-Gao reg	Biofilm kill mix	RGS16-Gao HTS	Biotin-avidin	RGS8-Gao single	RGS7-Gao confirm	RGS16-Gao single	RGS4-Gao confirm	RGS19-Gao conf	others
O=c1c2ccccc2nc(/C=C/c2ccc3c(c2)OCO3)n1CCCO	105	109	168*[activator]	-6	136	1	103	102	105	102	105	RGS-Gao=109*
COC(=O)c1cc(C(=O)NCCC(C)C)cc([N+](=O)[O-])c1	100	99	101	15	101	·	·	·	·	·	·
O=C(Oc1c(Cl)cc(Cl)c2cccnc12)c1ccco1	97	100	101	·	98	·	·	·	·	·	·
CC(=O)NCc1ccc(C(=O)O)cc1	98	95	?	20	98	·	·	·	·	·	·
Cc1cc(Oc2ccccc2)nc(-c2ccccc2)n1	104	105	100	·	104	·	·	·	·	·	·
C=CCn1c(C(CCCC)CC(C)O)n[nH]c1=S (stereo not drawn)	67	84	85	18	-9.0*	0	91	88	87	90	55	RGS-Gao=84*
c1ccc(C2CCC(N3CCNCC3)CC2)cc1 (stereo not drawn)	141*[activator]	120	122	11	250*[activator]	-1	103	94	97	93	102	RGS-Gao=120*
COc1ccc(CCN2C(=O)CC(NNc3ccc([N+](=O)[O-])cc3)C2=O)cc1OC (stereo not drawn)	102	99	95	19	103	·	·	·	·	·	·
Cc1ccc2c(c1)NC(=O)C(CC(=O)NCc1cccnc1)O2 (stereo not drawn)	161*[activator]	154*[activator]	145	·	285	-1	97	104	98	99	100
Cc1ccccc1NC(=O)Cn1nnc(-c2ccc(CN3CCC(C)CC3)cc2)n1	105	103	?	10	102	·	·	·	·	·	·
O=C(NNC(=S)Nc1ccc(Br)cc1Cl)c1ccncc1	102	112	164*[activator]	11	110	2	102	101	104	103	110	RGS-Gao=112*
O=C(O)c1cc(S(=O)(=O)N2CCOCC2)ccc1N1CCCCC1	98	97	100	11	98	·	·	·	·	·	·
Cc1ccc(NC2=C/C(=N/S(=O)(=O)c3cccs3)c3ccccc3C2=O)cc1C	100	100	99	19	96	·	·	·	·	·	·
O=C(NC(=S)NCCOCc1ccc(Cl)cc1)c1cccnc1	67	89	93	9	16*	-2	99	87	96	92	100	RGS-Gao=89*
N#CC1=C(N)N(c2ccccc2)C2=C(C(=O)CCC2)C1c1ccsc1 (stereo not drawn)	85	96	95	·	16*	1	102	103	103	108	105	RGS-Gao=96*
COC(=O)c1[nH]c2ccccc2c1NC(=O)CN1CCCCCC1	106	106	106	·	112	·	·	·	·	·	·
CC(C)N(NC(=O)c1cccc2ccccc12)C(C)C	151*[activator]	144	147	10	175*[activator]	1	102	103	98	100	103	RGS-Gao=144*
CC1(C)CC(=O)C=C(NNC(=O)c2ccccc2)C1	14*	4.6*	9.9*	16	8.0*	-1	103	103	103	103	96
COc1ccc(OCCOc2ccccc2[N+](=O)[O-])cc1	126	117	111	16	180*[activator]	0	100	103	101	102	94	RGS-Gao=117*
O=[N+]([O-])c1ccccc1OCCOc1ccccc1[N+](=O)[O-]	100	99	?	13	102	·	·	·	·	·	·
COc1cc2[nH]c(=S)n(C3CC3)c(=O)c2cc1OC	100	103	?	4	102	·	·	·	·	·	·
Cc1nc(Cl)c(C(=O)NCCC(C)C)c(C)c1[N+](=O)[O-]	115	105	107	13	178*[activator]	1	97	95	96	96	80	RGS-Gao=105*
Cc1ccc(C)c(CN2CCNC2=O)c1	13*	20*	15*	·	7.9*	0	94	92	93	95	82
C[N+](C)(CC#Cc1ccccc1)CC(=O)c1ccc(Cl)cc1	84	114	115	6	23*	1	98	99	98	101	98	RGS-Gao=114*
Cc1cc(C)n2nc(C(=O)Nc3cccc(S(=O)(=O)N(C)c4ccccc4)c3)nc2n1	102	100	?	14	104	·	·	·	·	·	·
SMILES	RGS8-Gao reg	RGS4-Gao reg	RGS7-Gao reg	Biofilm kill mix	RGS16-Gao HTS	Biotin-avidin	RGS8-Gao single	RGS7-Gao confirm	RGS16-Gao single	RGS4-Gao confirm	RGS19-Gao conf	others
O=C(c1ccc(OC2CCN(Cc3ccccn3)CC2)cc1)N1CCCCO1	102	97	100	2	101	·	·	·	·	·	·
CN(C)S(=O)(=O)N1C(=O)c2ccccc2C1=O	101	101	?	21	97	·	·	·	·	·	·
CCCCN=Cc1c(C)[nH]n(-c2ccccc2)c1=S	102	105	110	10	105	·	·	·	·	·	·
O=c1c2ccccc2sn1-c1cc(S(=O)(=O)N2CCOCC2)ccc1N1CCCC1	41*	86	100	·	-21*	-1	38*	90	10*	78	4.4*	RGS-Gao=86*
Cc1ccc([N+](=O)[O-])cc1NC(=O)/C=C/C(=O)O	101	96	?	1	96	·	·	·	·	·	·
O=c1c2ccccc2nc(/C=C/c2ccc(O)cc2)n1CCc1ccccc1	101	99	99	17	101	·	·	·	·	·	·
CCOC(=O)CC1COCCN1C(=O)CCc1nnc(-c2ccsc2)o1 (stereo not drawn)	99	102	97	-13	103	·	·	·	·	·	·
O=C(Nc1ccccc1C(=O)Nc1nnc(C(F)(F)F)s1)c1ccccc1Cl	101	103	?	24	101	·	·	·	·	·	·
